Experimental data: ChEMBL document CHEMBL3804777, “Identification and Preclinical Pharmacology of BMS-986104: A Differentiated S1P1 Receptor Modulator in Clinical Trials” (ACS Med Chem Lett, 2016)
Active and inactive are the calls of the source. The calls are words filed in the database; no cut-off is given here.

Columns and labels:
[1] = test system: Mus musculus; test: Reduction in Ifit1 gene expression in SCID mouse with CD45RBhiCD4+ T-cell transfer-induced colitis model of inflammatory bowel disease at 1 mg/kg, po dosed daily for 5 weeks by RT-PCR method; format: functional; set-up: scale not given: the % may be the effect or the level left
In short: (§1)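 CD45RBhiCD4+ T-cell transfer colitis in mice; oral dosing at 1 mg/kg/day for 5 weeks, compared with vehicle. Read-outs: body weight, colon length, and colon gene expression by RT-PCR (IFN-γ, IL-2, CD4, B220, CD11b, Fcgr4, Ifit1, OASL2).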

[2] = test system: Blood; test: Drug metabolism in BALB/c mouse blood assessed as formation of phosphate ester metabolite at 10 mg/kg administered through oral gavage after 4 hrs by LC/MS/MS analysis; format: ADME, organism-based; details: in vivo
In short: (§2)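 Mouse PK study: alcohol prodrug given orally at 10 mg/kg, and formation of the phosphate metabolite in blood measured.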

[3] = test system: Blood; test: Drug metabolism in BALB/c mouse blood assessed as formation of phosphate metabolite at 1 mg/kg administered through oral gavage after 24 hrs by LC/MS/MS analysis; format: ADME, organism-based; details: in vivo
In short: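 Single oral 1 mg/kg dose in mice; phosphate level in blood determined at 24 h postdose.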

[4] = Drug metabolism in BALB/c mouse whole blood assessed as whole blood phosphate area ratio at 10 uM after 4 hrs by LC/MS/MS analysis; format: ADME, tissue-based
In short: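 Mouse whole blood incubated with the amino-alcohol prodrug; phosphorylated product measured by LC/MS/MS after 4 h to give the relative extent of phosphate ester formation.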

[5] = test system: Mus musculus; test: Reduction in CD4 gene expression in SCID mouse with CD45RBhiCD4+ T-cell transfer-induced colitis model of inflammatory bowel disease at 1 mg/kg, po dosed daily for 5 weeks by RT-PCR method; format: functional; set-up: scale not given: the % may be the effect or the level left; details: in the assay text read “dosed on alternate days” for “dosed daily”
[6] = test system: Mus musculus; test: Reduction in colon tissue damage in SCID mouse with CD45RBhiCD4+ T-cell transfer-induced colitis model of inflammatory bowel disease at 1 or 5 mg/kg, po dosed every other day for 5 weeks by H and E staining method; format: functional, organism-based
In short: (§3)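 CD45RBhiCD4+ T-cell transfer colitis in mice; oral alternate-day dosing for 5 weeks, compared with vehicle. Read-outs: body weight, colon length, histological colon inflammation and tissue damage, and colon gene expression by RT-PCR (IFN-γ, IL-2, CD4, B220, CD11b, Fcgr4, Ifit1, OASL2).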

[7] = test system: Mus musculus; test: Pulmonary toxicity in BALB/c mouse assessed as BAL protein levels at 10 mg/kg, po after 24 by hematology analysis (reference value: 8.2 to 8.3 mg/dL); format: organism-based; details: in vivo
[8] = Plasma clearance in mouse at 0.5 mg/kg, iv; format: ADME, organism-based
[9] = test system: Mus musculus; test: Reduction in blood lymphocyte level in BALB/c mouse at 1 mg/kg, po after 24 hrs by hematology analysis; format: functional, organism-based
In short: (§4)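 Mice given a single oral 1 mg/kg dose; circulating lymphocytes counted 24 h later as the pharmacodynamic marker.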

[10] = test system: Mus musculus; test: Pulmonary toxicity in BALB/c mouse assessed as BAL protein levels at 0.5 mg/kg, po after 24 by hematology analysis (reference value: 8.2 to 8.3 mg/dL); format: organism-based; details: in vivo
[11] = test system: Mus musculus; test: Pulmonary toxicity in BALB/c mouse assessed as BAL protein levels at 30 mg/kg, po after 24 by hematology analysis (reference value: 8.2 to 8.3 mg/dL); format: organism-based; details: in vivo
[12] = test system: Mus musculus; test: Reduction in OASL2 gene expression in SCID mouse with CD45RBhiCD4+ T-cell transfer-induced colitis model of inflammatory bowel disease at 1 mg/kg, po dosed daily for 5 weeks by RT-PCR method; format: functional; set-up: scale not given: the % may be the effect or the level left; in short: as §1
[13] = test system: Mus musculus; test: Reduction in Fcgr4 gene expression in SCID mouse with CD45RBhiCD4+ T-cell transfer-induced colitis model of inflammatory bowel disease at 1 mg/kg, po dosed daily for 5 weeks by RT-PCR method; format: functional; set-up: scale not given: the % may be the effect or the level left; in short: as §1
[14] = test system: Mus musculus; test: Reduction of blood lymphocyte level in BALB/c mouse at 1 mg/kg administered through oral gavage after 24 hrs by hematology analysis; format: functional; set-up: scale not given: the % may be the effect or the level left; in short: as §4
[15] = Oral bioavailability in mouse at 1 mg/kg; format: ADME, organism-based; details: in vivo
[16] = test system: Mus musculus; test: Reduction in lymphocyte level in BALB/c mouse assessed as blood lymphocyte level at 0.5 mg/kg, po after 24 hrs by hematology analysis (reference value: 5.13 to 8.02 10^3/mm3); format: functional
[17] = test system: Mus musculus; test: Reduction in IL2 gene expression in SCID mouse with CD45RBhiCD4+ T-cell transfer-induced colitis model of inflammatory bowel disease at 1 mg/kg, po dosed daily for 5 weeks by RT-PCR method; format: functional; set-up: scale not given: the % may be the effect or the level left; details: in the assay text read “dosed on alternate days” for “dosed daily”
[18] = test system: Mus musculus; test: Reduction in colon inflammation in SCID mouse with CD45RBhiCD4+ T-cell transfer-induced colitis model of inflammatory bowel disease at 1 or 5 mg/kg, po dosed every other day for 5 weeks by H and E staining method; format: functional, organism-based; in short: as §3
[19] = test system: Mus musculus; test: Reduction in B220 gene expression in SCID mouse with CD45RBhiCD4+ T-cell transfer-induced colitis model of inflammatory bowel disease at 1 mg/kg, po dosed daily for 5 weeks by RT-PCR method; format: functional; set-up: scale not given: the % may be the effect or the level left; details: in the assay text read “dosed on alternate days” for “dosed daily”
[20] = test system: Blood; test: Drug metabolism in BALB/c mouse blood assessed as formation of phosphate ester metabolite at 10 mg/kg administered through oral gavage after 24 hrs by LC/MS/MS analysis; format: ADME, organism-based; details: in vivo; in short: as §2
[21] = Volume of distribution at steady state in mouse at 0.5 mg/kg, iv; format: ADME, organism-based; details: in vivo, read-out: Vdss
[22] = test system: Mus musculus; test: Reduction in lymphocyte level in BALB/c mouse assessed as blood lymphocyte level at 10 mg/kg, po after 24 hrs by hematology analysis (reference value: 5.13 to 8.02 10^3/mm3); format: functional
[23] = test system: Mus musculus; test: Reduction in CD11b gene expression in SCID mouse with CD45RBhiCD4+ T-cell transfer-induced colitis model of inflammatory bowel disease at 1 mg/kg, po dosed daily for 5 weeks by RT-PCR method; format: functional; set-up: scale not given: the % may be the effect or the level left; details: in the assay text read “dosed on alternate days” for “dosed daily”
[24] = test system: Mus musculus; test: Induction of colon length shortening in SCID mouse with CD45RBhiCD4+ T-cell transfer-induced colitis model of inflammatory bowel disease at 1 or 5 mg/kg, po dosed every other day for 5 weeks; format: functional, organism-based; in short: as §3
[25] = test system: Mus musculus; test: Reduction in lymphocyte level in BALB/c mouse assessed as blood lymphocyte level at 30 mg/kg, po after 24 hrs by hematology analysis (reference value: 5.13 to 8.02 10^3/mm3); format: functional
[26] = test system: Mus musculus; test: Reduction in body weight loss in SCID mouse with CD45RBhiCD4+ T-cell transfer-induced colitis model of inflammatory bowel disease at 1 or 5 mg/kg, po dosed every other day for 5 weeks; format: functional, organism-based; in short: as §3
[27] = test system: Mus musculus; test: Reduction in IFNgamma gene expression in SCID mouse with CD45RBhiCD4+ T-cell transfer-induced colitis model of inflammatory bowel disease at 1 mg/kg, po dosed daily for 5 weeks by RT-PCR method; format: functional; set-up: scale not given: the % may be the effect or the level left; details: in the assay text read “dosed on alternate days” for “dosed daily”

Drug metabolism [2]: 41 nM
Drug metabolism [3]: 27 nM
Ratio [4]: 0.6
clearance [8]: 20 mL/min/kg
bioavailability [15]: 65%
Drug metabolism [20]: 202 nM
Vd [21]: 60 L/kg
SMILES: CCCCCC[C@@H]1CCc2cc([C@H]3CC[C@](N)(CO)C3)ccc2C1 [BMS-986104]
Activity [1]: 42%
Activity [5]: 51%
Activity [6]: Dose-dependent effect
Activity [7]: 8.25 mg/dL
Activity [9]: Active
Activity [10]: 7.67 mg/dL
Activity [11]: 10 mg/dL
Activity [12]: 41%
Activity [13]: 50%
Activity [14]: 88%
Activity [16]: 1.65 ×10³ /mm3
Activity [17]: 63%
Activity [18]: Dose-dependent effect
Activity [19]: 47%
Activity [22]: 0.51 ×10³ /mm3
Activity [23]: 41%
Activity [24]: Dose-dependent effect
Activity [25]: 0.52 ×10³ /mm3
inhibition [26]: Dose-dependent effect
Activity [27]: 45%
